Assay results from different studies.
Compare with care: the assays were run in different laboratories.
Target: Serine/threonine-protein kinase DCLK1 (DCLK1, Homo sapiens, UniProt O15075)
Residues used in one study (O15075 1-740): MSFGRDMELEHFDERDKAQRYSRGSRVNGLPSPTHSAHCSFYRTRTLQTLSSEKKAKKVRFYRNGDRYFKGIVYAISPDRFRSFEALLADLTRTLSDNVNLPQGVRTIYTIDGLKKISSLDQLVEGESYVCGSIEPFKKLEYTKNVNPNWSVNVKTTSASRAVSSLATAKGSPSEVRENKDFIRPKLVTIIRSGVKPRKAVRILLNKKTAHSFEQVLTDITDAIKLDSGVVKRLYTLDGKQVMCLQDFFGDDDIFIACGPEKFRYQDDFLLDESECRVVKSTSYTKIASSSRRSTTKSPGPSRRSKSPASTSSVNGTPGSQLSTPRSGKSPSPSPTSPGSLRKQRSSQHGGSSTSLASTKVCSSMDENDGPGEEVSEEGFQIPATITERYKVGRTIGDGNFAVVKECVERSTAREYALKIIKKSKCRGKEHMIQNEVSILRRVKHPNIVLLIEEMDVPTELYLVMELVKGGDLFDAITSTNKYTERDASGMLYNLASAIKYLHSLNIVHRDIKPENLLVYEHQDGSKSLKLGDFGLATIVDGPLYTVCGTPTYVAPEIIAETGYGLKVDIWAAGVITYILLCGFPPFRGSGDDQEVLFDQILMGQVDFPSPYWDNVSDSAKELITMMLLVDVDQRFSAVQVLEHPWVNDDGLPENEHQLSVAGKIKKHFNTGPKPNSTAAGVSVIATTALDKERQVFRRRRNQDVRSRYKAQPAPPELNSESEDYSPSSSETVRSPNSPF

CNC(=O)[C@@H]1CC[C@@H](n2c(-c3ccc4cnccc4c3)nc3ccc(C(=O)NCc4cccc(C(N)=O)c4)cc32)C1  remaining binding (binding; competition with immobilised ligand; 1 µM): 85%
COc1ncc2cc3ccccc3nc2c1C#N  remaining binding (cell-free assay; competition with immobilised ligand; 5 µM): 98%
O=C(NCC1CCOCC1)c1n[nH]cc1NC(=O)c1c(F)cccc1F  remaining binding (binding; competition with immobilised ligand; 1 µM): 75%
COCCOc1nc(-c2ccc(Cl)nc2)nc2c1CN(C(=O)c1ncn3ccccc13)CC2  remaining binding (cell-free assay; competition with immobilised ligand; 0.1 µM): 100%
N[C@H]1CCN(c2nccc(-c3cnn4ncccc34)n2)C1  remaining binding (binding; competition with immobilised ligand; 1 µM): 83%
Nc1c(C(=O)NCc2ccc(C(=O)NCCCC3CCCCC3)cc2)cnn1-c1ccccc1  remaining binding (cell-free assay; competition with immobilised ligand; 0.1 µM): 100%
Cc1cnn2ncc(-c3ccnc(N(C)C)n3)c2c1  remaining binding (binding; competition with immobilised ligand; 1 µM): 91%
CC(C)CC(=O)N1CCc2nc(-c3ccc(Br)cc3)nc(N(C)Cc3ccccc3)c2C1  remaining binding (cell-free assay; competition with immobilised ligand; 0.1 µM): 100%
COc1ccnn2ncc(-c3ccnc(N(C)C)n3)c12  remaining binding (binding; competition with immobilised ligand; 1 µM): 80%
COc1cnc(Nc2cccc(S(N)(=O)=O)c2)nc1N1CCN(c2ccccc2)CC1  remaining binding (binding; competition with immobilised ligand; 1 µM): 92%
CCC(=N\O)/C(C)=C/c1ccc(F)cc1  remaining binding (cell-free assay; competition with immobilised ligand; 1 µM): 93%
CN(C)c1nccc(-c2cnc3ncccn23)n1  remaining binding (binding; competition with immobilised ligand; 1 µM): 61%
CNCc1ccccc1-c1csc([C@H](C)Nc2nc(C)nc3cc(OC)c(OC)cc23)c1  remaining binding (cell-free assay; competition with immobilised ligand; 1 µM): 87%
O=C(NCCCN1CCOCC1)c1ccc(Nc2nccc(-c3cc4ccccc4s3)n2)cc1  remaining binding (binding; competition with immobilised ligand; 1 µM): 88%
C[C@H]1CCN(c2nccc(-c3cnn4ncccc34)n2)C1  remaining binding (binding; competition with immobilised ligand; 1 µM): 85%
O=C(NCCCN1CCOCC1)c1ccc(Nc2ncc(Cl)c(-c3ccc(Cl)s3)n2)cc1  remaining binding (binding; competition with immobilised ligand; 1 µM): 56%
N#Cc1ccccc1CSc1nnc2c(n1)[nH]c1ccccc12  remaining binding (binding; competition with immobilised ligand; 10 µM): 100%
CN(c1nccc(-c2cnn3ncccc23)n1)C1CC1  remaining binding (binding; 1 µM): 85%
c1cncc(-c2cccc(Nc3nccc(NC4CCCCC4)n3)c2)c1  remaining binding (binding; competition with immobilised ligand; 10 µM): 92%
C[C@@H]1CN(c2ccc3ncc(-c4ccc5[nH]nc(C6CC6)c5c4)n3n2)C[C@H](C)O1  remaining binding (binding; competition with immobilised ligand; 50 nM): 84%
CC1=C(C#N)C(c2ccc3c(c2)c(NC(=O)c2ccccc2C)nn3C)C(C#N)=C(C)N1  remaining binding (cell-free assay; competition with immobilised ligand; 1 µM): 79%
Cc1cc(-c2cc(C(F)(F)F)ccc2O[C@H]2C[C@@]2(CNS(=O)(=O)c2ccc([N+](=O)[O-])cc2)c2ccc(F)cc2F)[nH]n1  remaining binding (cell-free assay; competition with immobilised ligand; 0.3 µM): 32%
CN1CCN(c2cnc3c(C4CCN(C(=O)c5ccc(OC(F)(F)F)cc5N)CC4)ncnc3c2)CC1  remaining binding (cell-free assay; competition with immobilised ligand; 1 µM): 85%
O=C(c1ccc(Nc2nccc(-c3cc4ccccc4s3)n2)cc1)N1CCC(N2CCCC2)CC1  remaining binding (binding; competition with immobilised ligand; 1 µM): 86%
CC1CCCN1c1nccc(-c2cnn3ncccc23)n1 (centres unmarked)  remaining binding (binding; competition with immobilised ligand; 1 µM): 87%
O=C(N1CCS(=O)(=O)CC1)N1C[C@H](c2ccc(OC(F)(F)F)cc2)C[C@H](c2nc(C3CC3)no2)C1  remaining binding (cell-free assay; competition with immobilised ligand; 1 µM): 100%
